# Measurements reported in ChEMBL document CHEMBL4715736, “Identification of anticancer agents based on the thieno[2,3-b]pyridine and 1H-pyrazole molecular scaffolds” (2016).
# Tested on: M14
# Assay: Growth inhibition of human M14 cells assessed as cell growth at 10 uM incubated for 48 hrs by sulforhodamine B assay relative to control
# Assay type: functional
# Details: read-out: Activity
# Method in brief: (§1)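 Submitted to the NCI Developmental Therapeutics Program for the NCI60 human tumour cell line panel. First screen at a single 10 µM concentration. Read-out is growth relative to untreated control cells set at 100%.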
row,SMILES,growth at 10 µM
1,Nc1c(C(=O)N(c2ccccc2)c2ccccc2)sc2nc3c(cc12)C(=O)CCC3,94.2%

# Tested on: NCI-H460
# Assay: Growth inhibition of human NCI-H460 cells assessed as cell growth at 10 uM incubated for 48 hrs by sulforhodamine B assay relative to control
# Assay type: functional
# Details: read-out: Activity
# Method in brief: as §1
row,SMILES,growth at 10 µM
1,Nc1c(C(=O)N(c2ccccc2)c2ccccc2)sc2nc3c(cc12)C(=O)CCC3,99.9%

# Tested on: SN12C
# Assay: Growth inhibition of human SN12C cells assessed as cell growth at 10 uM incubated for 48 hrs by sulforhodamine B assay relative to control
# Assay type: functional
# Details: read-out: Activity
# Method in brief: (§2)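 Run by the NCI Developmental Therapeutics Program as part of its 60-line human tumour panel. Each compound tested at a single 10 µM dose. Growth expressed as % relative to untreated control cells (100%).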
row,SMILES,growth at 10 µM
1,Nc1c(C(=O)N(c2ccccc2)c2ccccc2)sc2nc3c(cc12)C(=O)CCC3,101%

# Tested on: HL-60(TB)
# Assay: Growth inhibition of human HL-60(TB) cells assessed as cell growth at 10 uM incubated for 48 hrs by sulforhodamine B assay relative to control
# Assay type: functional
# Details: read-out: Activity
# Method in brief: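 Screened by the NCI Developmental Therapeutics Program on its panel of 60 human tumour cell lines. Compounds were first tested at a single 10 µM dose, and compounds active there went to dose-response curves. Growth is expressed relative to untreated control (100%). GI50 (50% of maximal proliferation inhibition) and TGI (total growth inhibition) were derived from the dose-response data.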
row,SMILES,growth at 10 µM
1,Nc1c(C(=O)N(c2ccccc2)c2ccccc2)sc2nc3c(cc12)C(=O)CCC3,105%

# Tested on: KM12
# Assay: Growth inhibition of human KM12 cells assessed as cell growth at 10 uM incubated for 48 hrs by sulforhodamine B assay relative to control
# Assay type: functional
# Details: read-out: Activity
# Method in brief: as §1
row,SMILES,growth at 10 µM
1,Nc1c(C(=O)N(c2ccccc2)c2ccccc2)sc2nc3c(cc12)C(=O)CCC3,79%

# Tested on: MDA-MB-435
# Assay: Growth inhibition of human MDA-MB-435 cells assessed as cell growth at 10 uM incubated for 48 hrs by sulforhodamine B assay relative to control
# Assay type: functional
# Details: read-out: Activity
# Method in brief: as §1
row,SMILES,growth at 10 µM
1,Nc1c(C(=O)N(c2ccccc2)c2ccccc2)sc2nc3c(cc12)C(=O)CCC3,110%

# Tested on: CCRF-CEM
# Assay: Growth inhibition of human CCRF-CEM cells assessed as cell growth at 10 uM incubated for 48 hrs by sulforhodamine B assay relative to control
# Assay type: functional
# Details: read-out: Activity
# Method in brief: (§3)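 NCI Developmental Therapeutics Program NCI60 panel. Compounds that were active in the 10 µM one-dose screen went on to dose–response testing. Growth at each concentration is expressed relative to untreated control (100%). GI50 (concentration giving 50% of maximal inhibition of proliferation) and TGI (concentration giving total growth inhibition) were derived from the curves.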
row,SMILES,growth at 10 µM
1,Nc1c(C(=O)N(c2ccccc2)c2ccccc2)sc2nc3c(cc12)C(=O)CCC3,96.1%

# Tested on: SNB-75
# Assay: Growth inhibition of human SNB-75 cells assessed as cell growth at 10 uM incubated for 48 hrs by sulforhodamine B assay relative to control
# Assay type: functional
# Details: read-out: Activity
# Method in brief: as §2
row,SMILES,growth at 10 µM
1,Nc1c(C(=O)N(c2ccccc2)c2ccccc2)sc2nc3c(cc12)C(=O)CCC3,108%

# Tested on: RXF 393
# Assay: Growth inhibition of human RXF 393 cells assessed as cell growth at 10 uM incubated for 48 hrs by sulforhodamine B assay relative to control
# Assay type: functional
# Details: read-out: Activity
# Method in brief: as §2
row,SMILES,growth at 10 µM
1,Nc1c(C(=O)N(c2ccccc2)c2ccccc2)sc2nc3c(cc12)C(=O)CCC3,111%

# Tested on: IGROV-1
# Assay: Growth inhibition of human IGROV-1 cells assessed as cell growth at 10 uM incubated for 48 hrs by sulforhodamine B assay relative to control
# Assay type: functional
# Details: read-out: Activity
# Method in brief: as §1
row,SMILES,growth at 10 µM
1,Nc1c(C(=O)N(c2ccccc2)c2ccccc2)sc2nc3c(cc12)C(=O)CCC3,103%

# Tested on: SF-539
# Assay: Growth inhibition of human SF-539 cells assessed as cell growth at 10 uM incubated for 48 hrs by sulforhodamine B assay relative to control
# Assay type: functional
# Details: read-out: Activity
# Method in brief: as §2
row,SMILES,growth at 10 µM
1,Nc1c(C(=O)N(c2ccccc2)c2ccccc2)sc2nc3c(cc12)C(=O)CCC3,81.7%

# Tested on: SK-MEL-5
# Assay: Growth inhibition of human SK-MEL-5 cells assessed as cell growth at 10 uM incubated for 48 hrs by sulforhodamine B assay relative to control
# Assay type: functional
# Details: read-out: Activity
# Method in brief: as §2
row,SMILES,growth at 10 µM
1,Nc1c(C(=O)N(c2ccccc2)c2ccccc2)sc2nc3c(cc12)C(=O)CCC3,102%

# Tested on: MDA-MB-468
# Assay: Growth inhibition of human MDA-MB-468 cells assessed as cell growth at 10 uM incubated for 48 hrs by sulforhodamine B assay relative to control
# Assay type: functional
# Details: read-out: Activity
# Method in brief: as §1
row,SMILES,growth at 10 µM
1,Nc1c(C(=O)N(c2ccccc2)c2ccccc2)sc2nc3c(cc12)C(=O)CCC3,106%

# Tested on: SF-295
# Assay: Growth inhibition of human SF-295 cells assessed as cell growth at 10 uM incubated for 48 hrs by sulforhodamine B assay relative to control
# Assay type: functional
# Details: read-out: Activity
# Method in brief: as §2
row,SMILES,growth at 10 µM
1,Nc1c(C(=O)N(c2ccccc2)c2ccccc2)sc2nc3c(cc12)C(=O)CCC3,107%

# Tested on: A549
# Assay: Growth inhibition of human A549/ATCC cells assessed as cell growth at 10 uM incubated for 48 hrs by sulforhodamine B assay relative to control
# Assay type: functional
# Details: read-out: Activity
# Method in brief: as §3
row,SMILES,growth at 10 µM
1,Nc1c(C(=O)N(c2ccccc2)c2ccccc2)sc2nc3c(cc12)C(=O)CCC3,90.2%

# Tested on: NCI-H226
# Assay: Growth inhibition of human NCI-H226 cells assessed as cell growth at 10 uM incubated for 48 hrs by sulforhodamine B assay relative to control
# Assay type: functional
# Details: read-out: Activity
# Method in brief: as §1
row,SMILES,growth at 10 µM
1,Nc1c(C(=O)N(c2ccccc2)c2ccccc2)sc2nc3c(cc12)C(=O)CCC3,104%

# Tested on: NCI/ADR-RES
# Assay: Growth inhibition of human NCI/ADR-RES cells assessed as cell growth at 10 uM incubated for 48 hrs by sulforhodamine B assay relative to control
# Assay type: functional
# Details: read-out: Activity
# Method in brief: as §1
row,SMILES,growth at 10 µM
1,Nc1c(C(=O)N(c2ccccc2)c2ccccc2)sc2nc3c(cc12)C(=O)CCC3,101%

# Tested on: NCI-H322M
# Assay: Growth inhibition of human NCI-H322M cells assessed as cell growth at 10 uM incubated for 48 hrs by sulforhodamine B assay relative to control
# Assay type: functional
# Details: read-out: Activity
# Method in brief: as §1
row,SMILES,growth at 10 µM
1,Nc1c(C(=O)N(c2ccccc2)c2ccccc2)sc2nc3c(cc12)C(=O)CCC3,102%

# Tested on: SK-MEL-28
# Assay: Growth inhibition of human SK-MEL-28 cells assessed as cell growth at 10 uM incubated for 48 hrs by sulforhodamine B assay relative to control
# Assay type: functional
# Details: read-out: Activity
# Method in brief: as §2
row,SMILES,growth at 10 µM
1,Nc1c(C(=O)N(c2ccccc2)c2ccccc2)sc2nc3c(cc12)C(=O)CCC3,116%

# Tested on: OVCAR-5
# Assay: Growth inhibition of human OVCAR-5 cells assessed as cell growth at 10 uM incubated for 48 hrs by sulforhodamine B assay relative to control
# Assay type: functional
# Details: read-out: Activity
# Method in brief: as §2
row,SMILES,growth at 10 µM
1,Nc1c(C(=O)N(c2ccccc2)c2ccccc2)sc2nc3c(cc12)C(=O)CCC3,130%

# Tested on: Hs-578T
# Assay: Growth inhibition of human Hs-578T cells assessed as cell growth at 10 uM incubated for 48 hrs by sulforhodamine B assay relative to control
# Assay type: functional
# Details: read-out: Activity
# Method in brief: as §1
row,SMILES,growth at 10 µM
1,Nc1c(C(=O)N(c2ccccc2)c2ccccc2)sc2nc3c(cc12)C(=O)CCC3,92.3%

# Tested on: HOP-92
# Assay: Growth inhibition of human HOP-92 cells assessed as cell growth at 10 uM incubated for 48 hrs by sulforhodamine B assay relative to control
# Assay type: functional
# Details: read-out: Activity
# Method in brief: as §1
row,SMILES,growth at 10 µM
1,Nc1c(C(=O)N(c2ccccc2)c2ccccc2)sc2nc3c(cc12)C(=O)CCC3,103%

# Tested on: MOLT-4
# Assay: Growth inhibition of human MOLT-4 cells assessed as cell growth at 10 uM incubated for 48 hrs by sulforhodamine B assay relative to control
# Assay type: functional
# Details: read-out: Activity
# Method in brief: as §1
row,SMILES,growth at 10 µM
1,Nc1c(C(=O)N(c2ccccc2)c2ccccc2)sc2nc3c(cc12)C(=O)CCC3,102%

# Tested on: HCT-15
# Assay: Growth inhibition of human HCT-15 cells assessed as cell growth at 10 uM incubated for 48 hrs by sulforhodamine B assay relative to control
# Assay type: functional
# Details: read-out: Activity
# Method in brief: as §1
row,SMILES,growth at 10 µM
1,Nc1c(C(=O)N(c2ccccc2)c2ccccc2)sc2nc3c(cc12)C(=O)CCC3,89.5%

# Tested on: UACC-62
# Assay: Growth inhibition of human UACC-62 cells assessed as cell growth at 10 uM incubated for 48 hrs by sulforhodamine B assay relative to control
# Assay type: functional
# Details: read-out: Activity
# Method in brief: as §2
row,SMILES,growth at 10 µM
1,Nc1c(C(=O)N(c2ccccc2)c2ccccc2)sc2nc3c(cc12)C(=O)CCC3,109%

# Tested on: A498
# Assay: Growth inhibition of human A498 cells assessed as cell growth at 10 uM incubated for 48 hrs by sulforhodamine B assay relative to control
# Assay type: functional
# Details: read-out: Activity
# Method in brief: as §3
row,SMILES,growth at 10 µM
1,Nc1c(C(=O)N(c2ccccc2)c2ccccc2)sc2nc3c(cc12)C(=O)CCC3,76.3%

# Tested on: OVCAR-3
# Assay: Growth inhibition of human OVCAR-3 cells assessed as cell growth at 10 uM incubated for 48 hrs by sulforhodamine B assay relative to control
# Assay type: functional
# Details: read-out: Activity
# Method in brief: as §2
row,SMILES,growth at 10 µM
1,Nc1c(C(=O)N(c2ccccc2)c2ccccc2)sc2nc3c(cc12)C(=O)CCC3,107%

# Tested on: HOP-62
# Assay: Growth inhibition of human HOP-62 cells assessed as cell growth at 10 uM incubated for 48 hrs by sulforhodamine B assay relative to control
# Assay type: functional
# Details: read-out: Activity
# Method in brief: as §1
row,SMILES,growth at 10 µM
1,Nc1c(C(=O)N(c2ccccc2)c2ccccc2)sc2nc3c(cc12)C(=O)CCC3,99.3%

# Tested on: HCT-116
# Assay: Growth inhibition of human HCT-116 cells assessed as cell growth at 10 uM incubated for 48 hrs by sulforhodamine B assay relative to control
# Assay type: functional
# Details: read-out: Activity
# Method in brief: as §1
row,SMILES,growth at 10 µM
1,Nc1c(C(=O)N(c2ccccc2)c2ccccc2)sc2nc3c(cc12)C(=O)CCC3,94.2%

# Tested on: PC-3
# Assay: Growth inhibition of human PC-3 cells assessed as cell growth at 10 uM incubated for 48 hrs by sulforhodamine B assay relative to control
# Assay type: functional
# Details: read-out: Activity
# Method in brief: as §2
row,SMILES,growth at 10 µM
1,Nc1c(C(=O)N(c2ccccc2)c2ccccc2)sc2nc3c(cc12)C(=O)CCC3,103%

# Tested on: UACC-257
# Assay: Growth inhibition of human UACC-257 cells assessed as cell growth at 10 uM incubated for 48 hrs by sulforhodamine B assay relative to control
# Assay type: functional
# Details: read-out: Activity
# Method in brief: as §2
row,SMILES,growth at 10 µM
1,Nc1c(C(=O)N(c2ccccc2)c2ccccc2)sc2nc3c(cc12)C(=O)CCC3,106%

# Tested on: UO-31
# Assay: Growth inhibition of human UO-31 cells assessed as cell growth at 10 uM incubated for 48 hrs by sulforhodamine B assay relative to control
# Assay type: functional
# Details: read-out: Activity
# Method in brief: as §2
row,SMILES,growth at 10 µM
1,Nc1c(C(=O)N(c2ccccc2)c2ccccc2)sc2nc3c(cc12)C(=O)CCC3,87%
